# MC4R ag barr: agonists of human melanocortin 4 receptor (MC4R) beta-arrestin; P32245; U2OS MC4R beta-arrestin complementation, luminescence; percent of melanotan II response, DMSO zero; activation, % at 8.9 µM; 0.98% of 360,000 active;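 active means activation above a per-plate cutoff, the mean activation of sample wells on that plate plus 3 SD, cut at about 8% in these data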
# Target sequence (P32245 whole entry, looked up): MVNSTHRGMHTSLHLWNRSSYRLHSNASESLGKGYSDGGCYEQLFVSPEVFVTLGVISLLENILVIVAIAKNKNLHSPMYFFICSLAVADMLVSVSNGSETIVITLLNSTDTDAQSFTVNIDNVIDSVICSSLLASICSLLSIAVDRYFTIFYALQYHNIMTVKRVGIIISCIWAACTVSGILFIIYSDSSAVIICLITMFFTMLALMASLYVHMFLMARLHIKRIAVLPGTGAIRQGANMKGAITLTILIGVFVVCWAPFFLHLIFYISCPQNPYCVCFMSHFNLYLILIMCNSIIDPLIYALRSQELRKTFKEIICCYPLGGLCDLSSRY
# HTR2A ag: activates the mouse 5-HT2A serotonin receptor; CHO-K1 mHTR2A beta-arrestin complementation, luminescence; percent of 30 µM serotonin response; 0.66% of 360,000 active; P35363; AID 624169; activation, % at 7.6 µM;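 active means activation above a run cutoff, the mean activation of all tested compounds plus 3 SD, cut at about 14% in these data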;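 further: 0% = plate median of compound wells and 100% = 30 µM serotonin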
# Hep lipid drop: hepatic lipid droplet formation modulation; AML12 mouse hepatocytes, oleate lipid droplets, BODIPY imaging; inhibition, % at 6.5 µM; 0.4% of 240,000 active;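 active means lipid droplet intensity inhibited by at least 50%, with more than 500 cells counted; inconclusive means wells with under 300 cells, treated as cytotoxic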
#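 Test system: AML12 hepatocytes (mouse); reagent: oleate loading, 100 µM; dosing: one dose, 6.5 µM compound; incubation: overnight exposure; signal: fluorescence imaging, 20x objective, two fields per well; read-out basis: % inhibition of corrected integrated BODIPY droplet signal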
# MC4R antagonist: human MC4R antagonism in cAMP assay | P32245 | AID 540295 | inhibition, % at 6.5 µM | 0.48% of 360,000 active | MC4R-expressing cells, MTII-stimulated cAMP, LANCE TR-FRET;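 active means inhibition above its plate's cutoff, the mean of tested wells on that plate plus 3 SD, cut at about 29% in these data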;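 further: 0% = Melanotan II alone and 100% = Melanotan II plus saturating MCL0020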
#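 System: U2OS cells stably expressing human melanocortin 4 receptor (MC4R). Reagent: Melanotan II challenge after compound preincubation. Doses: 6.5 µM. Times: 30-min compound, 1-h challenge, 1-h detection, room temperature. Measured by: TR-FRET with Eu-cAMP and labeled anti-cAMP, 671 nm. Replicates: singlicate.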
# NTR1 ag: agonists of human neurotensin receptor NTR1; P30989; NTR1-U2OS beta-arrestin-GFP spot imaging, agonist mode; activation, % at 20 µM; 0.17% of 330,000 active; AID 493036;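 active means activation at or above 40% of the spot to cytoplasm intensity ratio, with at least 20 cells analyzed; inconclusive means wells under 20 cells, flagged as cytotoxic or low count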;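 further: 0% = DMSO without peptide and 100% = 100 nM NTR1 peptide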
# Target sequence (P30989 whole entry, looked up): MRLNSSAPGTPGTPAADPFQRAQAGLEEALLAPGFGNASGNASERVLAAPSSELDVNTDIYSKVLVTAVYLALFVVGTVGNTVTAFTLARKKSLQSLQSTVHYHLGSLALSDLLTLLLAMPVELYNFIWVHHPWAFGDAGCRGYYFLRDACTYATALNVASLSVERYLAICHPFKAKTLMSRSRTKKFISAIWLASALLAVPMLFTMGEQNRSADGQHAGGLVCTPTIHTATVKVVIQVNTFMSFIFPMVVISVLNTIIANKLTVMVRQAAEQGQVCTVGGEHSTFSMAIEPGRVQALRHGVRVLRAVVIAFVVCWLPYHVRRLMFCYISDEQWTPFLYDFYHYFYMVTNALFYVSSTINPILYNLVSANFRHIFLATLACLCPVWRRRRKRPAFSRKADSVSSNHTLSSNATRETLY
# PREPL inhibitor: human PREPL enzyme inhibition. recombinant PREPL, fluorescence polarization activity-based probe. inhibition, % at 5.96 µM. Q4J6C6. AID 2751. 0.68% of 320,000 active;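 further: 0% = enzyme with DMSO and 100% = wells lacking enzyme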
# PREPL inh cf: human PREPL inhibition, confirmation. 67% of 2,000 active. recombinant PREPL, fluorescence polarization activity probe. inhibition, % at 5.96 µM. shares compounds with PREPL inhibitor. AID 2803;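 further: 0% = protein with DMSO and 100% = wells lacking protein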
# NTR1 ag conf: NTR1 (human) agonism, confirmed. shares compounds with NTR1 ag. NTR1-U2OS beta-arrestin-GFP translocation imaging. activation, % at 20 µM. 38% of 480 active. AID 504550;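 active means mean activation at 20 µM of at least 40%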;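 further: 0% = DMSO without peptide and 100% = 100 nM NTR1 peptide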
# cAMP nonselect: U2OS forskolin cAMP inhibition counter-screen. parental U2OS, LANCE TR-FRET. inhibition, % at 6.5 µM. shares compounds with MC4R antagonist. AID 602193. 26% of 1,600 active;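 active means mean inhibition over triplicates above the low-control well mean plus 3 SD, set per campaign, cut at about 13% in these data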;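 further: signal is single emission at 671 nm which falls as cellular cAMP rises; 0% = forskolin-stimulated wells and 100% = buffer without forskolin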
# MC4R antag conf: human MC4R cAMP antagonism confirmation. shares compounds with MC4R antagonist. MC4R-expressing cells, MTII-stimulated cAMP, TR-FRET. inhibition, % at 6.5 µM. 27% of 1,600 active. AID 602195; in the data active means inhibition above about 29%;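 further: 0% = agonist stimulated wells alone and 100% = agonist stimulated wells plus saturating reference antagonist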
# MC4R barr conf: human MC4R beta-arrestin agonism confirmation; shares compounds with MC4R ag barr; U2OS MC4R beta-arrestin recruitment, luminescence; scaled DMSO 0%, Melanotan II 100%; activation, % at 8.9 µM; 31% of 2,400 active;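 active means mean activation across replicates above the hit cutoff set in the earlier primary screen, cut at about 8% in these data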
# MOR-DOR barr ag: activates mu-delta opioid heterodimer, MC4R agonist counter-screen | shares compounds with MC4R ag barr | U2OS PathHunter beta-arrestin, beta-gal luminescence; percent of deltorphin B response, DMSO zero | activation, % at 9.2 µM | 5.8% of 2,400 active;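 active means mean activation across replicates exceeds the hit threshold derived in the earlier primary screen, cut at about 18% in these data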;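 further: 100% = deltorphin B at 0.9 µM final and 0% = DMSO alone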
# MOR ag counter: OPRM1 agonism in mouse HTR2A counterscreen; activation, % at 9.3 µM; shares compounds with HTR2A ag; AID 624380; U2OS OPRM1 beta-arrestin PathHunter, luminescence; DMSO 0%, DAMGO 9.3 µM 100%; 5.3% of 2,300 active;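 active means mean activation above the mean of DMSO-only wells plus 3 SD, cut at about 0.5% in these data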
# HTR2A ag conf: confirmation of mouse HTR2A serotonin receptor agonists | shares compounds with HTR2A ag | CHO-K1 PathHunter beta-arrestin recruitment, luminescence; DMSO 0%, 30 µM serotonin 100% | activation, % at 7.6 µM | 19% of 2,300 active;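 active means mean activation across triplicates above the hit threshold derived in the original primary screen, cut at about 15% in these data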
# * marks the source's active call; other numbers are inactive results; ? = inconclusive; / = no result given. A selection: hits, their analogues and other compounds. The true share with any hit is near 2.7%. Unless noted, no stated cut-off is given here; in the data, active means inhibition above about 43%; inactive means the rest.
SMILES,MC4R ag barr,HTR2A ag,Hep lipid drop,MC4R antagonist,NTR1 ag,PREPL inhibitor,NTR1 ag conf,cAMP nonselect,MC4R antag conf,others
CC1=C[C@@H]2c3cccc4[nH]cc(c34)C[C@H]2N(C)C1,0.8,27.9*,/,-10.1,-0.9,57.8*,/,/,/,PREPL inh cf=43.8*;MOR ag counter=0.8*;HTR2A ag conf=143.8*
CC(C)c1ccc(N2C(=O)NC(=O)/C(=C\C=C\c3ccco3)C2=O)cc1,/,/,-47.2,/,41.7*,-3.5,52.5*,/,/,
CN1C(=O)/C(=C/c2cccn2-c2ccc3ccccc3c2)C(=O)NC1=S,-0.8,-5.0,7.7,16.1,46.0*,-81.2,65.5*,/,/,
Cc1cc(/C=C2/C(=O)NC(=O)N(Cc3ccco3)C2=O)c(C)n1-c1ccccc1,4.5,1.3,6.1,6.7,85.8*,-0.7,2.5,/,/,
O=C1NC(=S)NC(=O)C1=Cc1cccn1-c1ccc(O)cc1,-2.9,0.1,-5.5,28.1,/,/,/,/,/,
C/C(=N\Nc1cccc2ccccc12)c1c(O)n(Cc2ccccc2)c(=O)[nH]c1=O,0.0,-2.9,8.4,28.5*,3.9,6.7,/,-1.8,-6.9,
CCn1c(O)c(C=NCCN2CCOCC2)c(=O)[nH]c1=S,-1.6,-1.6,-32.6,4.7,-0.8,9.3,/,/,/,
CC(C)Oc1ccc(CCN)cc1Cl,0.1,6.4,-9.8,-0.8,-0.8,2.0,/,/,/,
CS(=O)(=O)c1ccc(C2=C(CNC(=O)c3nccs3)[C@H]3CC[C@@H](C2)N3CCOc2ccccc2)cc1,0.1,-2.7,/,6.6,/,/,/,/,/,
Oc1ccc(-[n+]2c(-c3ccccc3)cc(-c3ccccc3)cc2-c2ccccc2)cc1,3.7,20.6*,/,3.3,80.8*,37.0,83.5*,/,/,MOR ag counter=0.5*;HTR2A ag conf=15.7*
COc1ccc(-n2nnnc2C(CCSC)N2CCC(n3c(=O)[nH]c4ccccc43)CC2)cc1 (stereo not drawn),/,4.1,/,/,/,/,/,/,/,
O=[N+]([O-])c1ccccc1-c1cc(-c2ccccc2)cc(-c2ccccc2)[n+]1Cc1ccccc1Cl,/,/,/,/,6.1,51.0*,/,/,/,PREPL inh cf=49.3*
Cc1ccccc1CN1Cc2cnnn2-c2ccccc2C1C#N (stereo not drawn),-0.8,3.0,/,37.1*,/,/,/,5.0,45.1*,
CCOC(=O)C(O)(c1ccc(NC(=S)NC(=O)c2ccc(Cl)cc2Cl)c(C)c1)C(F)(F)F (stereo not drawn),2.9,-2.8,8.1,8.2,44.6*,1.2,11.1,/,/,
Clc1ccc(C[n+]2c(-c3ccccc3)cc(-c3ccccc3)cc2-c2ccccc2)cc1,16.0*,-5.6,/,-4.3,25.2,71.0*,/,/,/,PREPL inh cf=62.9*;MC4R barr conf=20.5*;MOR-DOR barr ag=7.2
Cc1cc(C)cc(N2C(=O)NC(=O)/C(=C\c3cccn3-c3ccccc3)C2=O)c1,-1.8,-2.2,-4.5,15.6,76.3*,-6.2,67.3*,/,/,
c1ccc(C2(N3CCCCC3)CCCCC2)cc1,0.5,1.4,/,10.9,-0.6,2.7,/,/,/,
CCOP(=O)(CCP(=O)(OCC)OCC)OCC.C[CH2][Sn]([Cl])([Cl])[CH2]C,-1.6,-6.5,/,69.9*,/,/,/,10.8,28.9*,
C[CH2][Hg][S]c1ccccc1C(=O)O,-0.8,11.1,/,95.2*,96.8*,14.6,95.3*,40.0*,91.4*,
COc1ccccc1N1C(=O)NC(=O)/C(=C\c2cnn(-c3ccccc3)c2)C1=O,2.3,4.2,10.8,30.1*,20.3,7.8,/,11.0,8.6,
O=c1[nH]c2ccccc2n1C1CCN(C(CCc2ccccc2)c2nnnn2-c2ccc3c(c2)OCCO3)CC1 (stereo not drawn),/,8.7,/,/,/,/,/,/,/,
Cn1cccc1/C=C1/C(=O)NC(=O)N(C(C)(C)C)C1=O,-1.8,-0.8,-12.8,-16.1,2.1,-2.9,/,/,/,
C[C@H]1CN([C@@H](C)CO)C(=O)CCCn2nncc2CO[C@H]1CN(C)C(=O)Oc1ccc2ccccc2c1,-1.4,1.2,/,6.4,/,/,/,/,/,
Nc1ncnc2c1ccn2[C@@H]1O[C@H](CO)[C@@H](O)[C@H]1O,0.1,3.0,/,44.7*,-0.8,-1.6,/,93.6*,78.5*,
NC(=S)c1cn(C2OC(CO)C(O)C2O)c2ncnc(N)c12 (stereo not drawn),-2.2,3.6,?,31.1*,/,0.5,/,0.5,28.0,
NCCc1c[nH]c2ccccc12,-1.1,10.4,17.0,-4.3,6.7,4.4,/,/,/,
CCCn1c(C)c(C(=O)c2cccc3ccccc23)c2ccccc21,0.2,-0.5,/,-1.1,3.7,-1.4,/,/,/,
C[C@]12CCC3C(CC[C@H]4C[C@@H](O)[C@H](O)C[C@]34C)C1CC[C@@H]2O (stereo partly drawn),-1.2,-3.5,/,-2.1,-0.4,9.0,/,/,/,
